Reference: ChEMBL document CHEMBL3407388, “Synthesis, anticancer activity and molecular docking studies on a series of heterocyclic trans-cyanocombretastatin analogues as antitubulin agents” (2015)

Assays:
Type in all cases: functional
[1] = Cytotoxicity against human HCT15 cells assessed as growth inhibition after 48 hrs by SRB assay; conditions: HCT-15, 48 h
Method in brief: (§1)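 NCI 60-cell panel; compounds passing a single-dose screen (10−5 M, 48 h) were tested at five 10-fold dilutions (10−4 to 10−8 M) with 48 h drug exposure. GI50 is the molar concentration giving 50% reduction in net cell growth relative to cell numbers on day 0.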

U-251 = test: Cytotoxicity against human U251 cells assessed as growth inhibition after 48 hrs by SRB assay; conditions: U-251, 48 h
[2] = Cytotoxicity against human OVCAR4 cells assessed as growth inhibition after 48 hrs by SRB assay; conditions: OVCAR-4, 48 h; method in brief: as §1
MDA-MB-231 = test: Cytotoxicity against human MDA-MB-231 cells assessed as growth inhibition after 48 hrs by SRB assay; conditions: MDA-MB-231, 48 h; method in brief: as §1
CAKI-1 = test: Cytotoxicity against human Caki1 cells assessed as growth inhibition after 48 hrs by SRB assay; conditions: CAKI-1, 48 h; method in brief: as §1
SN12C = test: Cytotoxicity against human SN12C cells assessed as growth inhibition after 48 hrs by SRB assay; method in brief: as §1
SF-295 = test: Cytotoxicity against human SF295 cells assessed as growth inhibition after 48 hrs by SRB assay; conditions: SF-295, 48 h; method in brief: as §1
[3] = Cytotoxicity against human OVCAR3 cells assessed as growth inhibition after 48 hrs by SRB assay; conditions: OVCAR-3, 48 h; method in brief: as §1
NCI-H23 = test: Cytotoxicity against human NCI-H23 cells assessed as growth inhibition after 48 hrs by SRB assay; conditions: NCI-H23, 48 h; method in brief: as §1
RPMI-8226 = test: Cytotoxicity against human RPMI8226 cells assessed as growth inhibition after 48 hrs by SRB assay; conditions: RPMI-8226, 48 h; method in brief: as §1
TK-10 = test: Cytotoxicity against human TK10 cells assessed as growth inhibition after 48 hrs by SRB assay; conditions: TK-10, 48 h
SW-620 = test: Cytotoxicity against human SW620 cells assessed as growth inhibition after 48 hrs by SRB assay; conditions: SW-620, 48 h
RXF 393 = test: Cytotoxicity against human RXF393 cells assessed as growth inhibition after 48 hrs by SRB assay; conditions: RXF 393, 48 h; method in brief: as §1
MDA-MB-435 = test: Cytotoxicity against human MDA-MB-435 cells assessed as growth inhibition after 48 hrs by SRB assay; conditions: MDA-MB-435, 48 h; method in brief: as §1
HT-29 = test: Cytotoxicity against human HT-29 cells assessed as growth inhibition after 48 hrs by SRB assay; conditions: HT-29, 48 h; method in brief: as §1
M14 = test: Cytotoxicity against human M14 cells assessed as growth inhibition after 48 hrs by SRB assay; conditions: M14, 48 h; method in brief: as §1
IGROV-1 = test: Cytotoxicity against human IGROV1 cells assessed as growth inhibition after 48 hrs by SRB assay; conditions: IGROV-1, 48 h; method in brief: as §1
NCI-H460 = test: Cytotoxicity against human NCI-H460 cells assessed as growth inhibition after 48 hrs by SRB assay; conditions: NCI-H460, 48 h; method in brief: as §1
[4] = Cytotoxicity against human PC3 cells assessed as growth inhibition after 48 hrs by SRB assay; conditions: PC-3, 48 h; method in brief: as §1
[5] = Cytotoxicity against human UACC62 cells assessed as growth inhibition after 48 hrs by SRB assay; conditions: UACC-62, 48 h
[6] = Cytotoxicity against human Hs578T cells assessed as growth inhibition after 48 hrs by SRB assay; conditions: Hs-578T; method in brief: as §1
786-0 = test: Cytotoxicity against human 786-0 cells assessed as growth inhibition after 48 hrs by SRB assay; conditions: 786-0, 48 h; method in brief: as §1
DU-145 = test: Cytotoxicity against human DU145 cells assessed as growth inhibition after 48 hrs by SRB assay; conditions: DU-145, 48 h; method in brief: as §1
NCI-H226 = test: Cytotoxicity against human NCI-H226 cells assessed as growth inhibition after 48 hrs by SRB assay; conditions: NCI-H226, 48 h; method in brief: as §1
HL-60(TB) = test: Cytotoxicity against human HL-60(TB) cells assessed as growth inhibition after 48 hrs by SRB assay; conditions: HL-60, 48 h
Method in brief: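 NCI 60-cell panel, leukemia subpanel. Five-dose screen at 10-fold dilutions from 10−4 to 10−8 M with 48 h drug exposure. GI50 is the molar concentration giving 50% reduction in net cell growth compared with cell numbers on day 0.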

SK-MEL-5 = test: Cytotoxicity against human SK-MEL-5 cells assessed as growth inhibition after 48 hrs by SRB assay; conditions: SK-MEL-5, 48 h; method in brief: as §1
[7] = Cytotoxicity against human HCT116 cells assessed as growth inhibition after 48 hrs by SRB assay; conditions: HCT-116, 48 h; method in brief: as §1
SF-539 = test: Cytotoxicity against human SF539 cells assessed as growth inhibition after 48 hrs by SRB assay; conditions: SF-539, 48 h; method in brief: as §1
SK-OV-3 = test: Cytotoxicity against human SKOV3 cells assessed as growth inhibition after 48 hrs by SRB assay; conditions: SK-OV-3, 48 h; method in brief: as §1
SNB-75 = test: Cytotoxicity against human SNB75 cells assessed as growth inhibition after 48 hrs by SRB assay; conditions: SNB-75, 48 h
COLO 205 = test: Cytotoxicity against human COLO205 cells assessed as growth inhibition after 48 hrs by SRB assay; conditions: COLO 205, 48 h; method in brief: as §1
HCC 2998 = test: Cytotoxicity against human HCC2998 cells assessed as growth inhibition after 48 hrs by SRB assay; conditions: HCC 2998, 48 h; method in brief: as §1
LOX IMVI = test: Cytotoxicity against human LOXIMVI cells assessed as growth inhibition after 48 hrs by SRB assay; method in brief: as §1
BT-549 = test: Cytotoxicity against human BT549 cells assessed as growth inhibition after 48 hrs by SRB assay; conditions: BT-549, 48 h; method in brief: as §1
SF-268 = test: Cytotoxicity against human SF268 cells assessed as growth inhibition after 48 hrs by SRB assay; conditions: SF-268, 48 h; method in brief: as §1
KM12 = test: Cytotoxicity against human KM12 cells assessed as growth inhibition after 48 hrs by SRB assay; conditions: KM12, 48 h; method in brief: as §1
MOLT-4 = test: Cytotoxicity against human MOLT4 cells assessed as growth inhibition after 48 hrs by SRB assay; conditions: MOLT-4, 48 h; method in brief: as §1
[8] = Cytotoxicity against human OVCAR8 cells assessed as growth inhibition after 48 hrs by SRB assay; conditions: OVCAR-8, 48 h; method in brief: as §1
SNB-19 = test: Cytotoxicity against human SNB19 cells assessed as growth inhibition after 48 hrs by SRB assay; conditions: SNB-19, 48 h; method in brief: as §1
MCF7 = test: Cytotoxicity against human MCF7 cells assessed as growth inhibition after 48 hrs by SRB assay; conditions: MCF7, 48 h; method in brief: as §1
[9] = Cytotoxicity against human NCI-ADR-RES cells assessed as growth inhibition after 48 hrs by SRB assay; method in brief: as §1
A498 = test: Cytotoxicity against human A498 cells assessed as growth inhibition after 48 hrs by SRB assay; conditions: A498, 48 h; method in brief: as §1
K562 = test: Cytotoxicity against human K562 cells assessed as growth inhibition after 48 hrs by SRB assay; conditions: K562, 48 h; method in brief: as §1

## COc1cc(/C(C#N)=C/c2coc3ccccc23)cc(OC)c1OC
[1]
  GI50: 492 nM
U-251
  GI50: 605 nM
[2]
  GI50: 2610 nM
MDA-MB-231
  GI50: 1710 nM
CAKI-1
  GI50: 650 nM
SN12C
  GI50: 2170 nM
SF-295
  GI50: 446 nM
[3]
  GI50: 277 nM
NCI-H23
  GI50: 4580 nM
RPMI-8226
  GI50: 2470 nM
TK-10
  GI50: 2100 nM
SW-620
  GI50: 504 nM
RXF 393
  GI50: 496 nM
MDA-MB-435
  GI50: 278 nM
HT-29
  GI50: 394 nM
M14
  GI50: 667 nM
IGROV-1
  GI50: 3060 nM
NCI-H460
  GI50: 839 nM
[4]
  GI50: 1840 nM
[5]
  GI50: 519 nM
[6]
  GI50: 2030 nM
786-0
  GI50: 6110 nM
DU-145
  GI50: 1880 nM
NCI-H226
  GI50: 6200 nM
HL-60(TB)
  GI50: 1030 nM
SK-MEL-5
  GI50: 336 nM
[7]
  GI50: 517 nM
SF-539
  GI50: 442 nM
SK-OV-3
  GI50: 1710 nM
SNB-75
  GI50: 769 nM
COLO 205
  GI50: 449 nM
HCC 2998
  GI50: 4130 nM
LOX IMVI
  GI50: 993 nM
BT-549
  GI50: 927 nM
SF-268
  GI50: 4790 nM
KM12
  GI50: 586 nM
MOLT-4
  GI50: 3820 nM
[8]
  GI50: 2900 nM
SNB-19
  GI50: 3630 nM
MCF7
  GI50: 376 nM
[9]
  GI50: 382 nM
A498
  GI50: 458 nM
K562
  GI50: 513 nM

## COc1cc(OC)cc(/C(C#N)=C/c2nc3ccccc3s2)c1
[1]
  GI50: 414 nM
U-251
  GI50: 1910 nM
[2]
  GI50: > 10000 nM
MDA-MB-231
  GI50: 6740 nM
CAKI-1
  GI50: 482 nM
SN12C
  GI50: 4680 nM
SF-295
  GI50: 2460 nM
[3]
  GI50: 285 nM
NCI-H23
  GI50: 2840 nM
RPMI-8226
  GI50: 2290 nM
TK-10
  GI50: 2780 nM
SW-620
  GI50: 343 nM
RXF 393
  GI50: 551 nM
MDA-MB-435
  GI50: 199 nM
HT-29
  GI50: 438 nM
M14
  GI50: 1210 nM
IGROV-1
  GI50: 706 nM
NCI-H460
  GI50: 2860 nM
[4]
  GI50: 2740 nM
[5]
  GI50: 755 nM
[6]
  GI50: 2010 nM
786-0
  GI50: 2440 nM
DU-145
  GI50: 1070 nM
NCI-H226
  GI50: 4110 nM
HL-60(TB)
  GI50: 345 nM
SK-MEL-5
  GI50: 1370 nM
[7]
  GI50: 404 nM
SF-539
  GI50: 1680 nM
SK-OV-3
  GI50: 1790 nM
SNB-75
  GI50: 2130 nM
COLO 205
  GI50: 574 nM
HCC 2998
  GI50: 8390 nM
LOX IMVI
  GI50: 1840 nM
BT-549
  GI50: 3450 nM
SF-268
  GI50: 3090 nM
KM12
  GI50: 2010 nM
MOLT-4
  GI50: 3380 nM
[8]
  GI50: 3130 nM
SNB-19
  GI50: > 10000 nM
MCF7
  GI50: 399 nM
[9]
  GI50: 1470 nM
A498
  GI50: 417 nM
K562
  GI50: 333 nM

## COc1ccc(/C(C#N)=C/c2cc3ccccc3o2)cc1OC
[1]
  GI50: 469 nM
U-251
  GI50: 760 nM
[2]
  GI50: 7190 nM
MDA-MB-231
  GI50: 1210 nM
CAKI-1
  GI50: 492 nM
SN12C
  GI50: 956 nM
SF-295
  GI50: 708 nM
[3]
  GI50: 279 nM
NCI-H23
  GI50: 3110 nM
RPMI-8226
  GI50: 1320 nM
TK-10
  GI50: 2280 nM
SW-620
  GI50: 388 nM
RXF 393
  GI50: 1300 nM
MDA-MB-435
  GI50: 229 nM
HT-29
  GI50: 373 nM
M14
  GI50: 437 nM
IGROV-1
  GI50: 1270 nM
NCI-H460
  GI50: 472 nM
[4]
  GI50: 2410 nM
[5]
  GI50: 557 nM
[6]
  GI50: 1880 nM
786-0
  GI50: 5840 nM
DU-145
  GI50: 1300 nM
NCI-H226
  GI50: 34500 nM
HL-60(TB)
  GI50: 481 nM
SK-MEL-5
  GI50: 564 nM
[7]
  GI50: 418 nM
SF-539
  GI50: 1560 nM
SK-OV-3
  GI50: 2490 nM
SNB-75
  GI50: 1780 nM
COLO 205
  GI50: 404 nM
HCC 2998
  GI50: 2330 nM
LOX IMVI
  GI50: 930 nM
BT-549
  GI50: 950 nM
SF-268
  GI50: 2050 nM
KM12
  GI50: 356 nM
MOLT-4
  GI50: 548 nM
[8]
  GI50: 3980 nM
SNB-19
  GI50: 5550 nM
MCF7
  GI50: 446 nM
[9]
  GI50: 317 nM
A498
  GI50: 540 nM
K562
  GI50: 467 nM
